6 compounds from ChEMBL document CHEMBL4038284, “Synthesis of novel quinoline-based 4,5-dihydro-1H-pyrazoles as potential anticancer, antifungal, antibacterial and antiprotozoal agents” (Eur J Med Chem, 2017) can be followed below.

Structures are written as SMILES. ≈ marks a conversion by molar mass, not a printed value.

Format in all cases: functional
One experiment relates to KM12. Briefly: Growth inhibition of human KM12 cells incubated for 48 hrs by sulforhodamine B assay. Conditions: KM12, 48 h; for CC50: read-out: LC50 (the source's name). The method in brief:
(§1)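 Five-dose NCI SRB assay at 100, 10, 1.0, 0.1 and 0.01 μM for 48 h at 37 °C, 5% CO2. Medium was RPMI-1640 with 5% FBS and 2 mM glutamine. Time-zero plates were TCA-fixed at compound addition, A515 read after SRB staining. GI50 was solved from [(Ti−Tz)/(C−Tz)]×100 = 50. Values beyond the tested range are given as > or <.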

A further experiment concerns SF-539. Briefly: Growth inhibition of human SF539 cells incubated for 48 hrs by sulforhodamine B assay. Conditions: SF-539, 48 h; for CC50: read-out: LC50 (the source's name). The method in brief:
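NCI-60 panel cells grown in RPMI-1640 with 5% FBS and 2 mM L-glutamine, preincubated 24 h at 37 °C/5% CO2. Time-zero plates were TCA-fixed at compound addition. DMSO stocks were diluted in medium and tested at five final concentrations (100, 10, 1.0, 0.1, 0.01 µM) for 48 h. Cells were TCA-fixed, stained with SRB and read at 515 nm. GI50 = 50% lower net protein increase versus control.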
In general terms: In SRB staining, fixed cells bind dye roughly in proportion to their protein.

A further experiment deals with HOP-92. Briefly: Growth inhibition of human HOP92 cells incubated for 48 hrs by sulforhodamine B assay. Particulars: HOP-92, 48 h. The essentials:
as §1

Another experiment deals with BT-549. Kind of experiment: Growth inhibition of human BT549 cells incubated for 48 hrs by sulforhodamine B assay. Particulars: BT-549, 48 h; for CC50: read-out: LC50 (the source's name). The method in brief:
(§2)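 NCI five-dose SRB assay (100, 10, 1.0, 0.1, 0.01 µM) with 48 h exposure in RPMI-1640 with 5% FBS and 2 mM L-glutamine. Cells fixed with TCA and stained with SRB, read at 515 nm. GI50 is the concentration where [(Ti−Tz)/(C−Tz)]×100 = 50.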

The next experiment relates to ACHN. Kind of experiment: Growth inhibition of human ACHN cells incubated for 48 hrs by sulforhodamine B assay. Particulars: for CC50: read-out: LC50 (the source's name). The method in brief:
(§3)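 NCI 60-line screen. Cells in RPMI-1640 with 5% FBS and 2 mM L-glutamine, preincubated 24 h, then time-zero plates TCA-fixed. Compounds from DMSO stocks given at five final concentrations (100, 10, 1.0, 0.1, 0.01 µM) for 48 h at 37 °C, 5% CO2. Cells fixed with 10% TCA, SRB-stained, read at 515 nm. GI50 is the concentration giving 50% lower net protein increase versus control.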

In the next experiment the test system is HCT-15. Briefly: Growth inhibition of human HCT15 cells incubated for 48 hrs by sulforhodamine B assay. Particulars: HCT-15, 48 h; for CC50: read-out: LC50 (the source's name). The method in brief:
as §3

A further experiment concerns PC-3. Briefly: Growth inhibition of human PC3 cells incubated for 48 hrs by sulforhodamine B assay. Particulars: PC-3, 48 h; for CC50: read-out: LC50 (the source's name). The essentials:
as §1

For the next experiment, the system named is HOP-62. Briefly: Growth inhibition of human HOP62 cells incubated for 48 hrs by sulforhodamine B assay. Particulars: HOP-62, 48 h; for CC50: read-out: LC50 (the source's name). The method in brief: as §2
For experiment [1], the system named is Staphylococcus aureus. Briefly: Bactericidal activity against vancomycin-intermediate Staphylococcus aureus after 24 hrs by resazurin dye based microdilution assay. Background: The colour change of resazurin is a common sign of viable cells or microbes.
The test system of another experiment is Klebsiella pneumoniae. Briefly: Bactericidal activity against carbapenemase positive Klebsiella pneumoniae BAA 1705 after 24 hrs by resazurin dye based microdilution assay. Conditions: BAA 1705, 24 h.
Experiment [2] concerns Staphylococcus aureus. Kind of experiment: Bactericidal activity against methicillin-sensitive Staphylococcus aureus ATCC 25923 after 24 hrs by resazurin dye based microdilution assay. Conditions: ATCC 25923, 24 h.
The subject of experiment [3] is Staphylococcus aureus. Briefly: Bactericidal activity against methicillin-resistant Staphylococcus aureus ATCC 43300 after 24 hrs by resazurin dye based microdilution assay. Particulars: ATCC 43300, 24 h. The essentials: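 3 µL of each dilution with no visible growth was plated onto trypticase agar. Gentamicin as control. Duplicate, replicated at least three times.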

Another experiment concerns Escherichia coli. Briefly: Bactericidal activity against Escherichia coli ATCC 25922 after 24 hrs by resazurin dye based microdilution assay. Particulars: ATCC 25922, 24 h.

Take `COc1ccc(C(=O)/C=C/c2cccc(Nc3ccnc4cc(Cl)ccc34)c2)cc1`: the GI50 (as a rule, the concentration at which growth is held to half of that of the control) in the experiment on KM12 is 2.45 µM; in the experiment on SF-539 it was 1.7 µM; in the experiment on HOP-92 it was 1.09 µM; in the experiment on BT-549 it was 1.87 µM; with ACHN, 1.73 µM; in the experiment with HCT-15 it was 2.04 µM. For the same compound, the GI50 in the experiment with PC-3 is 2.51 µM; with HOP-62, 1.44 µM. Also, the CC50 in the experiment on KM12, with SF-539, in the experiment on BT-549, in the experiment on ACHN, in the experiment on HCT-15 and in the experiment on PC-3 was over 100 µM in each case. Further, in the experiment with HOP-62, the CC50 was over 100 µM. In the experiment with HOP-92, this compound registered an LC50 (concentration giving 50% net cell kill) of over 100 µM.
As to `O=Cc1cccc(Nc2ccnc3cc(Cl)ccc23)c1`, the minimum bactericidal concentration (MBC) (in general, the lowest tested concentration that kills the bacteria rather than only halting them) in the experiment on Staphylococcus aureus [1] is 500 µg/mL (≈ 1770 µM); in the experiment with Klebsiella pneumoniae, over 1000 µg/mL; in the experiment with Staphylococcus aureus [2], 500 µg/mL (≈ 1770 µM); against Staphylococcus aureus [3], over 1000 µg/mL; against Escherichia coli it was 500 µg/mL (≈ 1770 µM).
For `COc1cccc2c1C(=O)c1c(O)c3c(c(O)c1C2=O)C[C@@](O)(C(=O)CO)C[C@@H]3O[C@H]1C[C@H](N)[C@H](O)[C@H](C)O1` [DOXORUBICIN], the GI50 with KM12 came out at 0.27 µM; in the experiment with SF-539, 0.12 µM; in the experiment with HOP-92, 0.1 µM; in the experiment on BT-549, 0.23 µM; in the experiment with ACHN, 0.08 µM; with PC-3 it was 0.32 µM. For the same compound, in the experiment on HOP-62, the GI50 worked out at 0.07 µM. The CC50 with ACHN and with HCT-15 was 100 µM throughout.
As for `COc1ccc(C2=NN(C=O)C(c3cccc(Nc4ccnc5cc(Cl)ccc45)c3)C2)cc1` (stereo unspecified), the GI50 in the experiment on KM12 came out at 2.18 µM; in the experiment on SF-539 it was 2.34 µM; with HOP-92, 3.41 µM; in the experiment with BT-549, 1.93 µM; with ACHN, 4.59 µM; with HCT-15, 2.13 µM. Moreover, the GI50 in the experiment on PC-3 was 2.87 µM; in the experiment with HOP-62, 2.11 µM. Further, the CC50 in the experiment on KM12 is over 100 µM; in the experiment with SF-539, 39.7 µM; with BT-549 it was over 100 µM; in the experiment with ACHN, over 100 µM; with HCT-15, over 100 µM; with PC-3 it was over 100 µM. Also, in the experiment on HOP-62, the CC50 worked out at 67.7 µM. The compound also had an LC50 (concentration giving 50% net cell kill) with HOP-92 of over 100 µM.
In the case of `O=CN1N=C(c2ccc(Cl)cc2)CC1c1cccc(Nc2ccnc3cc(Cl)ccc23)c1` (stereo unspecified), the GI50 in the experiment on KM12 was determined as 1.22 µM; in the experiment with SF-539 it was 1.69 µM; in the experiment on HOP-92, 1.45 µM; in the experiment with BT-549 it was 1.78 µM; in the experiment with ACHN it was 2.64 µM; in the experiment with HCT-15 it was 1.36 µM. The GI50 turned out to be 1.69 µM in the experiment with PC-3 and 1.21 µM in the experiment on HOP-62. The CC50 was over 100 µM with KM12; 35.1 µM in the experiment with SF-539; over 100 µM with BT-549; over 100 µM in the experiment with ACHN; over 100 µM in the experiment with HCT-15; over 100 µM in the experiment on PC-3. Also, the CC50 with HOP-62 is 70 µM. The compound further yielded an LC50 (concentration giving 50% net cell kill) in the experiment with HOP-92 of over 100 µM.
Regarding `COc1cc(C(=O)/C=C/c2cccc(Nc3ccnc4cc(Cl)ccc34)c2)cc(OC)c1OC`, the 50% growth inhibitory concentration (GI50) in the experiment with KM12 stood at 0.44 µM; in the experiment on SF-539 it was 1.36 µM; in the experiment on HOP-92, 1.47 µM; with BT-549, 1.23 µM; in the experiment with ACHN, 1.24 µM; with HCT-15 it was 0.52 µM. For the same compound, the GI50 in the experiment with PC-3 amounted to 1.48 µM; in the experiment with HOP-62, 0.68 µM. Further, the CC50 in the experiment with SF-539 was 5.27 µM; with BT-549 it was 6.59 µM; in the experiment on ACHN, 4.99 µM; in the experiment with PC-3 it was over 100 µM; in the experiment with HOP-62, 6.06 µM. The compound also had an LC50 (concentration giving 50% net cell kill) with HOP-92 of over 100 µM.
